Only some compounds are listed: those with a hit (about 2.2% of all), similar ones and a draw of the others.
Hsp70 act: Hsp70 transcriptional activation, primary screen; actives 0.04% (n = 200,000); HeLa Hsp70 promoter luciferase reporter, luminescence; scaled: vehicle 0, proteasome-inhibitor control 100%; AID 1203; activation, % at 10 µM;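 active means activation above the mean across all tested compounds plus 3 SD, cutoff set per campaign, cut at about 5.5% in these data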;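 further: 100% = MG132 at 30 µM as the positive control and 0% = DMSO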
Insulin prom inh: TRM-6 insulin promoter activity inhibition | inhibition, % at 2 µM | AID 1273 | actives 0.9% (n = 130,000) | TRM-6 cells (human fetal islet line), insulin promoter-eGFP reporter, imaging; reporter expression induced with tamoxifen;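 active means inhibition above the mean plus 3 SD, with well images judged a real hit on visual review, cut at about 60% in these data, passing the limit was not always enough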
Wee1 degr inh: inhibitors of human Wee1 degradation | P30291 | HeLa Luc-Wee1K328M stability, luciferase luminescence; 100% = proteasome inhibitor MG132 effect | reporter increase, % at 5 µM | actives 1.2% (n = 220,000);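 active means activation above the mean of all tested compounds plus 3 SD, set per screening run, cut at about 8.8% in these data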;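 further: cells exposed to compound for 20 h before luminescence read; 0% = DMSO alone and 100% = MG132 at 30 µM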
Target sequence (P30291 whole entry K328M): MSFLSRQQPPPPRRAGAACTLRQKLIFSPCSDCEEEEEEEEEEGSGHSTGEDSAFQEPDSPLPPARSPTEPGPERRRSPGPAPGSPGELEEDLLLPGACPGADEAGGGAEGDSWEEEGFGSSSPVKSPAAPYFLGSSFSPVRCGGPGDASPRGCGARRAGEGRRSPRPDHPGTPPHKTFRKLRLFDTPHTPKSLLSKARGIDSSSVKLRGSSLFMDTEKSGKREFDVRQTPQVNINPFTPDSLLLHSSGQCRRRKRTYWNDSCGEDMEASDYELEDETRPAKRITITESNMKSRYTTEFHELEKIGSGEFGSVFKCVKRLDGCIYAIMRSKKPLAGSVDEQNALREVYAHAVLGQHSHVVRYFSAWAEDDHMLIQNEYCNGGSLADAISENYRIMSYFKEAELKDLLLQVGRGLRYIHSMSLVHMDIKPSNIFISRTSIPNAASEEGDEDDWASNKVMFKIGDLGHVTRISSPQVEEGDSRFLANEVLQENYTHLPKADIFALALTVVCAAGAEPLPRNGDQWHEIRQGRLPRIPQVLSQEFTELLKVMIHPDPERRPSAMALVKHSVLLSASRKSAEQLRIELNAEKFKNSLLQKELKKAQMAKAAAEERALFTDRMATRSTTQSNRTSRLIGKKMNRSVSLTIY
Insulin prom up: MIN6 insulin promoter up-regulation | z-score at 5 µM | MIN6 insulin promoter-GFP reporter, high-content imaging; active compounds read high | actives 0.3% (n = 190,000);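 active means z-score above 3 at 5 µM with at least 500 cells counted in the well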
MDM2 E3 inh: Mdm2 E3 ligase (human) inhibition; actives 0.11% (n = 210,000); cell-based MDM2 ubiquitination luciferase reporter, 2 h; 0 = plate control, 100 = twice control, blank-subtracted; signal enhancement, % at 5 µM; Q00987;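 active means signal enhancement of 30% or more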;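 further: luminescence tracks abundance of the self-degrading MDM2-luciferase fusion protein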
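System: stable MDM2–luciferase fusion reporter cells / Input: 2000 cells seeded into each well / Schedule: 4 h settle plus 2 h compound, 37 °C / Compound: single-point 5 µM / Buffer or medium: cells held in DMEM / Benchmarks: control and blank well means / Evaluation: percent signal gain over controls, blank-subtracted / Measured by: luciferase luminescence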
RBBP9 inh: human RBBP9 hydrolase inhibition. recombinant RBBP9, FP-Rh probe fluorescence polarization. inhibition, % at 7.94 µM. actives 0.2% (n = 220,000);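 active means inhibition above the campaign mean of all tested compounds plus 3 SD, cut at about 14% in these data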;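 further: plate controls were DMSO wells with RBBP9 for no effect and wells lacking RBBP9 protein for full effect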
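Measured by: FP readout at 525/598 nm; material: recombinant human RBBP9; also added: Serine-hydrolase probe FP-Rh, 375 nM pre-mixing; medium: Tris buffer pH 8.0, NaCl, Pluronic; replication: one well per compound; doses: one concentration, 7.94 µM nominal, 0.794% DMSO; timing: preincubation 30 min plus labeling 45 min at 25 °C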
* hit, by the source's call.

`Cc1ccc(/C=N/NC(=O)Cn2nc(C)c([N+](=O)[O-])c2C)o1` gave Wee1 degr inh 9.6*, Insulin prom up 0.12, MDM2 E3 inh -27 and RBBP9 inh 2.
For CCCC(=O)Nc1cc(C)c(NC(=O)C23CC4CC(CC(C4)C2)C3)cn1 the results were Hsp70 act 0, Insulin prom inh 57, Wee1 degr inh -1, Insulin prom up 0.57, MDM2 E3 inh 0 and RBBP9 inh 1.
For COc1cccc(C(=O)Nc2nc(-c3ccncc3)cs2)c1 the results were Hsp70 act 0, Insulin prom inh 76*, Wee1 degr inh 3, Insulin prom up -0.05, MDM2 E3 inh -4 and RBBP9 inh -2.
`CC1=C(C#N)C(/C=N/OCc2ccc(Cl)cc2)CC(=O)N1` (stereo not given) gave Hsp70 act 0, Insulin prom inh 83*, Wee1 degr inh 1, Insulin prom up 0.11, MDM2 E3 inh 10 and RBBP9 inh -3.
For COC(=O)C(C)N1C(=O)S/C(=C/c2cc(C)n(C(C)C)c2C)C1=O (stereo not given) the results were Hsp70 act 0, Insulin prom inh 23, Wee1 degr inh 9.4*, MDM2 E3 inh -7 and RBBP9 inh -9.
Screening COc1ccc2ccccc2c1CN1CCN(Cc2ccccc2)CC1 returned Hsp70 act 0, Insulin prom inh 78*, Wee1 degr inh -1, Insulin prom up -1.9, MDM2 E3 inh -4 and RBBP9 inh 1.
Screening CC(C)C(=O)N1CCN(c2ccc(NC(=O)c3ccc([N+](=O)[O-])o3)cc2)CC1 returned Hsp70 act 1, Wee1 degr inh 1, Insulin prom up 0.46, MDM2 E3 inh 1 and RBBP9 inh -6.
`COc1ccccc1[C@@H]1C(c2cccc(Cl)c2)=NN(c2ccc(Br)cc2)[C@H]1C(=O)N1CCOC1=O` gave Hsp70 act 0, Insulin prom inh 32, Wee1 degr inh 0, Insulin prom up inconclusive and RBBP9 inh -5.
For CN(C)c1cccc(C(=O)OCC(=O)Nc2ccccc2Cl)c1 the results were Hsp70 act 0, Insulin prom inh 75*, Wee1 degr inh -1, Insulin prom up -0.01, MDM2 E3 inh 7 and RBBP9 inh -15.
`Cc1cc(NC(=O)C2CC2)ncc1NC(=O)C12CC3CC(CC(C3)C1)C2` gave Hsp70 act 0, Wee1 degr inh -1, Insulin prom up 0.74, MDM2 E3 inh 30* and RBBP9 inh -3.
N/C(=N\OC(=O)Cc1ccc(-c2ccccc2)cc1)c1ccccn1 was read as Hsp70 act 0, Insulin prom inh 44, Wee1 degr inh 0, MDM2 E3 inh -21 and RBBP9 inh -2.
For CC12C=CC3(CN(Cc4ccccc4)C(=O)C3C1C(=O)NCc1ccco1)O2 (stereo not given) the results were Hsp70 act 0, Wee1 degr inh 2, Insulin prom up 0.53, MDM2 E3 inh -4 and RBBP9 inh -7.
`Cc1ccc(C)c(S(=O)(=O)N2CCN(c3ncccn3)CC2)c1` gave Hsp70 act 0, Wee1 degr inh 6, Insulin prom up 0.58, MDM2 E3 inh 13 and RBBP9 inh -3.
Screening O=C(Cc1ccccc1[N+](=O)[O-])NCc1ccc(Cl)cc1 returned Hsp70 act -1, Insulin prom inh -25, Wee1 degr inh -1, Insulin prom up -0.11, MDM2 E3 inh -3 and RBBP9 inh -11.
`COc1ccccc1NC(=O)c1cc(S(=O)(=O)NCc2ccccc2)ccc1F` gave Hsp70 act 0, Insulin prom inh -21, Wee1 degr inh 9.2*, Insulin prom up 0.19, MDM2 E3 inh 7 and RBBP9 inh -1.
`COCCCNC(=O)CN(c1cc([N+](=O)[O-])ccc1OC)S(C)(=O)=O` gave Hsp70 act 0, Wee1 degr inh -1, Insulin prom up -0.11, MDM2 E3 inh -4 and RBBP9 inh -3.
CN(CCC(=O)Nc1ccc2c(c1)OCO2)Cc1ccccc1 was read as Hsp70 act 0, Wee1 degr inh 10*, Insulin prom up 0.04, MDM2 E3 inh -3 and RBBP9 inh 4.
Screening CCCC1Cc2c(sc(N)c2C#N)CO1 (stereo not given) returned Hsp70 act 0, Wee1 degr inh 6, Insulin prom up -2.1, MDM2 E3 inh -7 and RBBP9 inh 5.
`Cc1nn2c(NC(C)C)c3c(nc2c1-c1ccccc1)CCC3` gave Wee1 degr inh 0, Insulin prom up -1.4, MDM2 E3 inh -17 and RBBP9 inh -10.
`CN1CCN(c2ccc(CNS(=O)(=O)c3ccsc3)cc2)CC1` gave Wee1 degr inh -3, Insulin prom up 0.33, MDM2 E3 inh -10 and RBBP9 inh 0.
For O=C(OCc1ccc([N+](=O)[O-])cc1)C1CC(=O)N(c2ccccc2)C1 (stereo not given) the results were Hsp70 act 0, Insulin prom inh 79*, Wee1 degr inh -1, Insulin prom up 0.1, MDM2 E3 inh -13 and RBBP9 inh 14.
COc1ccc(/C=N/n2c(N)nc3ccccc32)cc1OC was read as Hsp70 act 0, Insulin prom inh 75*, Wee1 degr inh 5, Insulin prom up -0.25, MDM2 E3 inh -21 and RBBP9 inh 0.
Cn1cc(C(=O)c2ccc(Cl)cc2Cl)cc1C(=O)N/N=C(\N)COc1ccc(Cl)cc1Cl was read as Hsp70 act 0, Insulin prom inh -29, Wee1 degr inh 2, Insulin prom up 0.26, MDM2 E3 inh -2 and RBBP9 inh -11.
`CC(C)c1nnc(NC(=O)C2CCCCC2)s1` gave Hsp70 act 0, Wee1 degr inh -1, Insulin prom up -0.45, MDM2 E3 inh -14 and RBBP9 inh 3.
`CCCc1c(C)[nH]c2ccccc2c1=O` gave Hsp70 act 0, Insulin prom inh 71*, Wee1 degr inh -1, Insulin prom up 0.17, MDM2 E3 inh -6 and RBBP9 inh -2.
COc1ccc(N2C(=S)N=C(Nc3ccccc3)C23CCCCC3)cc1 was read as Hsp70 act 0, Insulin prom inh 8, Wee1 degr inh 3, MDM2 E3 inh 30* and RBBP9 inh -2.
For CC(C(=O)NN)c1ccc([N+](=O)[O-])cc1 (stereo not given) the results were Hsp70 act 0, Wee1 degr inh -3, Insulin prom up 0.42, MDM2 E3 inh -4 and RBBP9 inh -7.
For CCC(C)NS(=O)(=O)c1ccc(S(=O)(=O)N2CC=C(c3ccc(F)cc3)CC2)cc1 (stereo not given) the results were Hsp70 act 0, Wee1 degr inh 1, Insulin prom up -0.45, MDM2 E3 inh 0 and RBBP9 inh 9.
Screening Cc1nnc(SCC(=O)NCc2ccc3c(c2)OCO3)s1 returned Hsp70 act 0, Insulin prom inh 19, Wee1 degr inh 9.5*, Insulin prom up -0.44, MDM2 E3 inh 3 and RBBP9 inh -1.
For CC/C(=N\NC(=O)c1ccc(N(C)C)cc1)c1ccccc1 the results were Hsp70 act 0, Insulin prom inh 50, Wee1 degr inh 9.5*, Insulin prom up 0.18, MDM2 E3 inh -21 and RBBP9 inh -2.
